OX1R antag-1 – blocks the human orexin 1 receptor | AID 485270 | 330,000 tested, 1.8% active | inhibition, % at 6.6 µM | OX1R-expressing cells, FRET antagonist read-out | O43613; in the data active = inhibition mostly above about 38%, no sharp cut-off; inactive = mostly below about 40%;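 also: 0% = agonist challenge alone and 100% = reference antagonist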
GalR3 antag – antagonists of human GalR3 | 360,000 tested, 0.44% active | O60755 | inhibition, % at 3 µM | HEK293 GalR3-CNG cAMP membrane potential fluorescence; galR3 body fused to GalR1 C-terminus | AID 651719;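 active = inhibition above the screen-wide average plus 3 SD, cut at about 13% in these data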;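 also: forskolin and galanin both at EC90 stimulate the cells; cAMP rise reported by CNG channel membrane potential dye signal; 0% = forskolin plus galanin with DMSO and 100% = forskolin alone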
Target sequence (O60755 1-299 limits assumed): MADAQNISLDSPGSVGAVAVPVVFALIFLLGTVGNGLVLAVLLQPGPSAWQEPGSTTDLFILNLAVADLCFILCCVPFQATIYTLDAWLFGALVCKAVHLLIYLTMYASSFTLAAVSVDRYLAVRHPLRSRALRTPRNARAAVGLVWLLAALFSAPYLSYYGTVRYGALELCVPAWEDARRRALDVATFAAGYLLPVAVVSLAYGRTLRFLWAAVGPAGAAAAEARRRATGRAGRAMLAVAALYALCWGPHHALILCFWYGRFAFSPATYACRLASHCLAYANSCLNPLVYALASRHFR
TAAR1 ag – agonists of human TAAR1; activation, % at 3 µM; CHO RD-HGA16 TAAR1, Fluo-8 calcium fluorescence; vehicle wells 0%, saturating PEA agonist 100%; 360,000 tested, 0.99% active; AID 624467;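 active = activation above the mean activation of all test compounds in the run plus 3 SD, cut at about 38% in these data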
Target sequence (Q96RJ0 whole entry, looked up): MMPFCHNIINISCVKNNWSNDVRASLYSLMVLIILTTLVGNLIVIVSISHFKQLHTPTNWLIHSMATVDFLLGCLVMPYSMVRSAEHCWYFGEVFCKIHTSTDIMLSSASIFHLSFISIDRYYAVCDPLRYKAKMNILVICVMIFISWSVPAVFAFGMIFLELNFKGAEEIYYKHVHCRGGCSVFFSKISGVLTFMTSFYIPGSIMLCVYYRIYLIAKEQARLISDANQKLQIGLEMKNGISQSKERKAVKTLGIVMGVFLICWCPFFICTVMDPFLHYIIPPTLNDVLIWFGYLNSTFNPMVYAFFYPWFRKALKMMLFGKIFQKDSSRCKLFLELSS
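System: CHO-derived RD-HGA16 cells with stable Gα16 and human TAAR1 / Times: 17-24 h plating, Fluo-8 75 min 37 °C, 30 min RT / Technique: calcium-sensitive Fluo-8 signal, excitation 470-495, emission 515-575 nm / Measure: % activation relative to PEA EC100 response / Benchmarks: DMSO and PEA EC100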
CHO parental Ca – counter-screen for OX1R antagonists: effect in parental CHO cells; parental CHO-K1, ATP-induced calcium, Fluo-8 fluorescence; inhibition, % at 5.6 µM; 330,000 tested, 0.63% active; AID 463079;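 active = inhibition above that plate's mean sample inhibition plus 3 SD, cut at about 26% in these data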;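 also: 0% = ATP-challenged DMSO wells and 100% = DMSO wells without ATP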
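Test system: parental CHO cells; detection: calcium-sensitive Fluo-8 fluorescence; evaluation: percent inhibition of calcium signal; also added: ATP as calcium-mobilizing challenge; repeats: one well per compound; control set: ATP-challenged DMSO wells low, unchallenged DMSO wells high; compound: single nominal dose of 5.6 µM per compound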
OX1R antag-2 – antagonists of human orexin 1 receptor; O43613; CHO/OX1R cells, Fluo-8 calcium fluorescence, orexin A; inhibition, % at 5 µM; 330,000 tested, 0.43% active; AID 434989;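 active = inhibition above its plate's threshold, mean inhibition of all tested compounds on the plate plus 3 SD, cut at about 37% in these data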;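 also: 0% = orexin A challenge wells and 100% = SB-334867-A antagonist wells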
TAAR1 antagonist – human TAAR1 antagonism; inhibition, % at 3 µM; Q96RJ0; AID 624466; CHO RD-HGA16 TAAR1, Fluo-8 calcium fluorescence, antagonist; 360,000 tested, 1.5% active;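 active = inhibition above a per-plate cutoff, the mean inhibition of test compounds on that plate plus 3 SD, cut at about 49% in these data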;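 also: 0% = DMSO plus EC80 beta-PEA response and 100% = DMSO alone without agonist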
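Test system – hTAAR1-expressing CHO RD-HGA16 cells, Gα16-coupled · Reagent – β-PEA at EC80 concentration, post-compound challenge · Compound dosing – 3 µM, single point · Timing – 140 s kinetic read after compound, 140 s after agonist · Detection – Fluo-8 intracellular calcium dye fluorescence, real-time kinetic reads · Control set – DMSO and EC80 PEA controls · Repeats – n of 1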
GalR3 antag conf – confirmation of human galanin receptor 3 antagonists; inhibition, % at 3 µM; HEK293 GalR3 CNG cAMP biosensor, membrane potential fluorescence; galR3 fused to GalR1 carboxy tail; challenged with forskolin and galanin at EC90; AID 652245; 1,600 tested, 59% active; shares compounds with GalR3 antag;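 active = inhibition above the primary screen's cutoff, the mean inhibition of all screened compounds plus 3 SD, cut at about 13% in these data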;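 also: 0% = forskolin plus galanin and 100% = forskolin alone with DMSO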
CNG parental – counter-screen for GalR3 antagonists: nonspecific agonists in parental HEK-CNG cells; AID 652268; activation, % at 3 µM; shares compounds with GalR3 antag; 1,600 tested, 10% active; HEK293-CNG parental cells, cAMP membrane potential fluorescence; normalised: DMSO wells 0%, forskolin wells 100%; in the data active = activation above about 1.3%
* marks the source's active call; other numbers are inactive results; . = not tested or not shown. In the library only some 4.3% were active in any assay of this set; here they are far more common.

SMILES | OX1R antag-1 | GalR3 antag | TAAR1 ag | CHO parental Ca | OX1R antag-2 | TAAR1 antagonist | GalR3 antag conf | CNG parental
CC(=O)OC1CC[C@]2(C#N)[C@H]3CC[C@]4(C)[C@H](C5C=CC(=O)O5)CCC4(O)C3CCC2(O)C1 (stereo partly drawn) | 5 | 26* | 3 | -2 | -2 | 12 | 22* | 1.8*
O=C(N/N=C/c1c(O)n(CCc2ccccc2)c(=O)[nH]c1=O)c1ccccc1O | 38 | 77* | 8 | -9 | -15 | -17 | 53* | 0
CCNCC(O)c1cccc(O)c1 (stereo not drawn) | 13 | 54* | 14 | 3 | -9 | -32 | 68* | 1
CCC(=NCCc1c[nH]c2ccccc12)c1c(O)n(C)c(=O)n(C)c1=O | 27 | 76* | 13 | 44* | 20 | 50* | 37* | 6.7*
O=P1(c2ccccc2)Nc2ccccc2N1c1ccccc1 (stereo not drawn) | . | -4 | 7 | . | . | -30 | . | .
COc1ccc(-n2c(O)c(C=NCc3ccc4c(c3)OCO4)c(=O)[nH]c2=O)cc1 | 2 | 14* | 0 | -21 | -12 | -26 | 0 | 0
CC(C)c1ccc(N=Nc2c(O)[nH]c(=O)[nH]c2=O)cc1 | 20 | -4 | 1 | -1 | -7 | -12 | . | .
C[N+](C)(C)CCOC(=O)CBr | 11 | -3 | 0 | 4 | -9 | 5 | . | .
CCOC(=O)C1C(OC(=O)c2ccccc2)CC2CCC1N2C (stereo not drawn) | . | -1 | 1 | . | . | -23 | . | .
COC(=O)C1=C(c2ccc(OC)c(OC)c2)C[C@@H]2CC[C@H]1N2C(=O)NCCc1ccccc1 | 5 | -3 | 13 | -12 | -14 | 17 | . | .
C[C@@H]1CCC2[C@@H](C)C(=O)O[C@@H]3OC4(C)CCC1[C@@]23OO4 (stereo partly drawn) | 8 | . | . | -3 | -7 | . | . | .
C[C@]12CC[C@@H](O)CC1=CCC1C2CC[C@@]2(C)C1C[C@@H](F)[C@@H]2O (stereo partly drawn) | 5 | -7 | 7 | 16 | 15 | -1 | . | .
CCOc1cccc(CNCCc2c(C)[nH]c3ccc(OC(F)(F)F)cc23)c1O | 15 | 72* | 55* | 85* | 55* | 49* | 96* | 0
CC(=O)c1cn(CC(=O)NCCc2c[nH]c3ccccc23)c2ccccc12 | 20 | 18* | 11 | 11 | -1 | 19 | 58* | 0
CN(C)c1ccc(C(=O)N/N=C/C23CC[C@@H](O)CC2(O)CC[C@@H]2[C@@H]3CCC3(C)C(C4=CC(=O)OC4)CCC23O)cc1 (stereo partly drawn) | 10 | 42* | 0 | 1 | -5 | -19 | 38* | 1.4*
COc1ccc(CCNCc2cccn2C)cc1 | 28 | -4 | 23 | -14 | -7 | -13 | . | .
O=C(N/N=C/c1c(O)n(Cc2ccc(F)cc2)c(=O)[nH]c1=O)c1ccccc1O | 10 | 13* | 7 | -3 | 13 | -19 | 6 | 0
CC12CC[C@H]3[C@@H](CCC4(O)C[C@H](O)CCC34/C=N/NC(=O)c3ccc(O)cc3)C1(O)CCC2C1=CC(=O)OC1 (stereo partly drawn) | 2 | -5 | 0 | 6 | -1 | -13 | . | .
O=C(Cc1cc(=O)oc2cc(O)ccc12)NN=Cc1ccc(N(CCCl)CCCl)cc1 | . | 16* | 0 | . | . | -33 | 31* | -1
N#CC(=C(O)c1ccc(S(=O)(=O)N(CCCl)CCCl)cc1)c1nc2ccccc2[nH]1 | . | 2 | 2 | . | . | -3 | . | .
NC(=O)c1cc([N+](=O)[O-])cc([N+](=O)[O-])c1 | . | -4 | 1 | . | . | -31 | . | .
COCCNC(=O)N1[C@H]2CC[C@@H]1C(C(=O)OC)=C(c1cccc(C#N)c1)C2 | 1 | -6 | 13 | -9 | -20 | -3 | . | .
COc1ccc(C(=O)N/N=C/C23CC[C@@H](O)CC2(O)CC[C@@H]2[C@@H]3CCC3(C)C(C4=CC(=O)OC4)CCC23O)cc1 (stereo partly drawn) | 4 | 34* | 0 | -3 | -6 | -23 | 40* | 1
C[C@@H]1CN([C@H](C)CO)C(=O)CCCn2nncc2CO[C@H]1CN(C)C(=O)Oc1cccc2ccccc12 | . | 1 | 1 | . | . | -7 | . | .
O=C(NC(Cc1cnc[nH]1)C(=O)O)c1ccccc1 (stereo not drawn) | 8 | 13* | 4 | -3 | -5 | -8 | 8 | 0
SMILES | OX1R antag-1 | GalR3 antag | TAAR1 ag | CHO parental Ca | OX1R antag-2 | TAAR1 antagonist | GalR3 antag conf | CNG parental
N#CC(C#N)=NNc1ccc(-n2ccc(C(F)(F)F)n2)cc1 | 61* | 74* | 6 | 50* | 53* | 9 | 80* | 1
COC(=O)C1=C(c2ccc(C(C)=O)cc2)C[C@@H]2CC[C@H]1N2C(=O)NC1CC1 | 4 | -2 | 11 | -5 | -11 | -5 | . | .
COC(=O)C1=C(c2ccc(OC)c(OC)c2)C[C@@H]2CC[C@H]1N2C(=O)NC1CC1 | -2 | 15* | 7 | -11 | 4 | -16 | 1 | 0
CN(CC=CCN(C)P(=S)(N1CC1)N1CC1)P(=S)(N1CC1)N1CC1 | . | 1 | 2 | . | . | -8 | . | .
Cn1c(O)c(C=NCCCCCCCCCCC(=O)O)c(=O)n(C)c1=O | 13 | 17* | 3 | -5 | 5 | 2 | 13* | 0
CCC1(Oc2ccccc2)C(=O)NC(=O)NC1=O | . | -7 | 2 | . | . | 2 | . | .
COC(=O)C1=C(c2cccc(C#N)c2)C[C@@H]2CC[C@H]1N2C(=O)NC1CC1 | 2 | 15* | 3 | -9 | 4 | -1 | 13* | 0
COc1ccc(CNCCc2c[nH]c3ccccc23)c(OC)c1C | -7 | -6 | 28 | -13 | -17 | 3 | . | .

Source: PubChem
